Test results: ChEMBL document CHEMBL4680121, “Development of (4-methoxyphenyl)-1H-tetrazol-5-amine regioisomers as a new class of selective antitubercular agents” (Eur J Med Chem, 2020)
pIC50: −log10 of the molar value. Converted amounts (≈) assume the structure as drawn.

Assays:
Pseudomonas aeruginosa [1] = experiment: Antibacterial activity against Pseudomonas aeruginosa PAO1 assessed as bacterial growth inhibition measured after 18 hrs by two-fold serial microdilution method; type: functional
In short: (§1)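 Two-fold serial broth microdilution in MH II medium following modified CLSI procedures. Compounds were dissolved in DMSO and diluted in medium to at most 1% solvent, tested from 0.03125 to 512 μg/ml. Final inoculum 10^6 CFU/ml. MIC was taken as the lowest concentration with no visible growth after 18 h at 35 °C.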

[2] = test system: Staphylococcus epidermidis; experiment: Antibacterial activity against Staphylococcus epidermidis ATCC 35984/RP62A assessed as bacterial growth inhibition measured after 18 hrs by two-fold serial microdilution method; type: functional; in short: as §1
[3] = test system: Mycobacterium tuberculosis; experiment: Antitubercular activity against Mycobacterium tuberculosis Spec.192 assessed as inhibition of microbial growth incubated for 1 week by MABA method; type: functional; conditions: Mycobacterium tuberculosis, 192, 168 h; time 1 weeks
In short: (§2)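 Microplate Alamar Blue assay in Middlebrook 7H9 broth with 10% OADC. Inoculum from fresh LJ culture was adjusted to McFarland 1 and diluted 1:20. DMSO stocks were two-fold serially diluted to final 0.125–512 µg/ml, with growth and sterile controls. Plates ran 1 week at 37 °C, then Alamar blue was added for 24 h. MIC is the lowest concentration preventing the blue-to-pink change.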

[4] = test system: Mycobacterium intracellulare; experiment: Antimycobacterial activity against Mycobacterium intracellulare assessed as inhibition of microbial growth incubated for 1 week by MABA method; type: functional; conditions: 168 h, time 1 weeks
In short: (§3)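 Microplate Alamar Blue assay using two-fold serial microdilution in Middlebrook 7H9 broth with 10% OADC, compounds 0.125–512 µg/ml from DMSO stocks. Inoculum came from fresh LJ culture, was adjusted to McFarland 1 and diluted 1:20. Plates were incubated 1 week at 37 °C, Alamar blue was added and plates were re-incubated 24 h. MIC was the lowest concentration preventing the blue-to-pink change. Each plate carried growth and sterile controls.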

[5] = test system: Staphylococcus epidermidis; experiment: Antibacterial activity against Staphylococcus epidermidis ATCC 1457 assessed as bacterial growth inhibition measured after 18 hrs by two-fold serial microdilution method; type: functional; in short: as §1
Klebsiella pneumoniae = experiment: Antibacterial activity against Klebsiella pneumoniae ATCC 10031 assessed as bacterial growth inhibition measured after 18 hrs by two-fold serial microdilution method; type: functional; in short: as §1
HaCaT [6] = experiment: Cytotoxicity against human HaCaT cells assessed as reduction in cell viability measured after 72 hrs by MTT assay; type: cell-based
In short: (§4)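 MTT viability assay on cells grown in DMEM with 10% heat-inactivated FBS, penicillin/streptomycin and 20 mM HEPES at 37 °C/5% CO2. Cells were seeded at 1×10^4 per well and allowed to adhere for 24 h, then the medium was refreshed. Compounds were added at 20–140 μM for 72 h at 37 °C, followed by MTT (0.5 mg/mL in serum-free medium) for 4 h. Untreated cells served as control. IC50 is the concentration giving 50% growth inhibition versus control.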

HaCaT [7] = experiment: Cytotoxicity against human HaCaT cells assessed as reduction in cell viability at 100 uM measured after 72 hrs by MTT assay; type: cell-based; in short: as §4
Mycobacterium xenopi = experiment: Antibacterial activity against Mycobacterium xenopi assessed as inhibition of microbial growth incubated for 1 week by MABA method; type: functional; conditions: 168 h, time 1 weeks; in short: as §3
Staphylococcus aureus [8] = experiment: Antibacterial activity against Staphylococcus aureus NCTC 4163 assessed as bacterial growth inhibition measured after 18 hrs by two-fold serial microdilution method; type: functional; in short: as §1
Mycobacterium kansasii = experiment: Antibacterial activity against Mycobacterium kansasii assessed as inhibition of microbial growth incubated for 1 week by MABA method; type: functional; conditions: 168 h, time 1 weeks; in short: as §3
Escherichia coli = experiment: Antibacterial activity against Escherichia coli ATCC 25922 assessed as bacterial growth inhibition measured after 18 hrs by two-fold serial microdilution method; type: functional; in short: as §1
Staphylococcus aureus [9] = experiment: Antibacterial activity against Staphylococcus aureus ATCC 6538 assessed as bacterial growth inhibition measured after 18 hrs by two-fold serial microdilution method; type: functional; in short: as §1
[10] = test system: Mycolicibacterium fortuitum; experiment: Antibacterial activity against Mycobacterium fortuitum assessed as inhibition of microbial growth incubated for 1 week by MABA method; type: functional; conditions: 168 h, time 1 weeks; in short: as §3
[11] = test system: Mycobacterium scrofulaceum; experiment: Potency index, ratio of isoniazid MIC to test compound MIC for antibacterial activity against Mycobacterium scrofulaceum assessed as inhibition of microbial growth incubated for 1 week by MABA method; type: functional; conditions: time 1 weeks
Proteus vulgaris = experiment: Antibacterial activity against Proteus vulgaris NCTC 4635 assessed as bacterial growth inhibition measured after 18 hrs by two-fold serial microdilution method; type: functional; in short: as §1
Mycobacterium avium = experiment: Antimycobacterial activity against Mycobacterium avium assessed as inhibition of microbial growth incubated for 1 week by MABA method; type: functional; conditions: 168 h, time 1 weeks; in short: as §2
V79 [12] = experiment: Cytotoxicity against Chinese Hamster V79 cells assessed as reduction in cell viability at 100 uM measured after 72 hrs by MTT assay; type: cell-based, Cricetulus griseus; conditions: v79, 72 h; in short: as §4
V79 [13] = experiment: Cytotoxicity against Chinese Hamster V79 cells assessed as reduction in cell viability measured after 72 hrs by MTT assay; type: cell-based; conditions: Cricetulus griseus, V79, 72 h; in short: as §4
[14] = test system: Mycobacterium scrofulaceum; experiment: Antibacterial activity against Mycobacterium scrofulaceum assessed as inhibition of microbial growth incubated for 1 week by MABA method; type: functional; conditions: 168 h, time 1 weeks; in short: as §3
[15] = test system: Mycobacterium tuberculosis; experiment: Antitubercular activity against Mycobacterium tuberculosis H37Rv ATCC 25618 assessed as inhibition of microbial growth incubated for 1 week by MABA method; type: functional; conditions: H37Rv ATCC 25618, 168 h, time 1 weeks; in short: as §2
[16] = test system: Staphylococcus epidermidis; experiment: Antibacterial activity against Staphylococcus epidermidis ATCC 12228 assessed as bacterial growth inhibition measured after 18 hrs by two-fold serial microdilution method; type: functional; in short: as §1
Pseudomonas aeruginosa [17] = experiment: Antibacterial activity against Pseudomonas aeruginosa NCTC 6749 assessed as bacterial growth inhibition measured after 18 hrs by two-fold serial microdilution method; type: functional; in short: as §1
[18] = test system: Mycobacterium tuberculosis; experiment: Antitubercular activity against Mycobacterium tuberculosis Spec.192 assessed as inhibition of microbial growth by classical test tube method; type: functional
In short: (§5)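 Classical test-tube serial dilution in Youmans' modified Proskauer–Beck liquid medium with 10% bovine serum. Inoculum came from 14-day-old cultures. Compounds were given as DMSO solutions (stock 10 mg/ml), diluted geometrically in medium to 3.1–100 µg/ml, and incubated at 37 °C. MIC is the minimum concentration inhibiting growth relative to a no-compound control.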

[19] = test system: Mycobacterium tuberculosis; experiment: Antitubercular activity against Mycobacterium tuberculosis H37Rv ATCC 25618 assessed as inhibition of microbial growth by classical test tube method; type: functional; in short: as §5

| Compound | MIC (Pseudomonas aeruginosa [1]) [µg/mL] | MIC [2] [µg/mL] | MIC [3] [µg/mL] | MIC [4] [µg/mL] | MIC [5] [µg/mL] | MIC (Klebsiella pneumoniae) [µg/mL] | pIC50 (HaCaT [6]) | Activity (HaCaT [7]) | MIC (Mycobacterium xenopi) [µg/mL] | MIC (Staphylococcus aureus [8]) [µg/mL] | MIC (Mycobacterium kansasii) [µg/mL] | MIC (Escherichia coli) [µg/mL] | MIC (Staphylococcus aureus [9]) [µg/mL] | MIC [10] [µg/mL] | Ratio [11] | MIC (Proteus vulgaris) [µg/mL] | MIC (Mycobacterium avium) [µg/mL] | Activity (V79 [12]) | MIC [14] [µg/mL] | MIC [15] [µg/mL] | other results |
| --- | --- | --- | --- | --- | --- | --- | --- | --- | --- | --- | --- | --- | --- | --- | --- | --- | --- | --- | --- | --- | --- |
| COc1ccc(Nc2nnnn2-c2ccc(Cl)cc2)cc1 | > 256 | 256 (≈ 848 µM) | 8 | 128 | > 256 | > 256 | 3.99 | Non-Toxic | 128 | 256 (≈ 848 µM) | 512 | > 256 | > 256 | > 512 | 4 | > 256 | 256 | Non-Toxic | 16 | 8 | pIC50 (V79 [13]): 3.94; MIC [16]: 256 µg/mL (≈ 848 µM); MIC (Pseudomonas aeruginosa [17]): > 256 µg/mL |
| COc1ccc(Nc2nnnn2-c2cccc(Cl)c2)cc1 | > 256 | > 256 | 8 | 128 | > 256 | > 256 | 3.99 | Non-Toxic | 512 | > 256 | 512 | > 256 | > 256 | 512 | 32 | > 256 | 64 | Non-Toxic | 2 | 8 | pIC50 (V79 [13]): 3.91; MIC [16]: > 256 µg/mL; MIC (Pseudomonas aeruginosa [17]): > 256 µg/mL |
| COc1ccc(-n2nnnc2Nc2cccc(F)c2)cc1 | > 256 | 128 (≈ 449 µM) | 8 | 64 | 256 (≈ 897 µM) | > 256 | 3.90 | Non-Toxic | 512 | 128 (≈ 449 µM) | 512 | > 256 | 64 (≈ 224 µM) | 256 | 4 | > 256 | 128 | Non-Toxic | 16 | 8 | pIC50 (V79 [13]): 3.61; MIC [16]: 32 µg/mL (≈ 112 µM); MIC (Pseudomonas aeruginosa [17]): > 256 µg/mL |
| COc1ccc(Nc2nnnn2-c2cccc(F)c2)cc1 | > 256 | > 256 | 16 | 64 | > 256 | > 256 | 3.99 | Non-Toxic | 128 | > 256 | 256 | > 256 | > 256 | 256 | 4 | > 256 | 128 | Non-Toxic | 16 | 16 | pIC50 (V79 [13]): 3.91; MIC [16]: > 256 µg/mL; MIC (Pseudomonas aeruginosa [17]): > 256 µg/mL |
| NNC(=O)c1ccncc1 [ISONIAZID] | – | – | 0.125 | 64 | – | – | – | – | 64 | – | 32 | – | – | 128 | – | – | 32 | – | 64 | 0.125 | MIC [18]: 6.25 µg/mL; MIC [19]: 6.25 µg/mL |
| CO[C@H]1/C=C/O[C@@]2(C)Oc3c(C)c(O)c4c(O)c(c(/C=N/N5CCN(C)CC5)c(O)c4c3C2=O)NC(=O)/C(C)=C\C=C\[C@H](C)[C@H](O)[C@@H](C)[C@@H](O)[C@@H](C)[C@H](OC(C)=O)[C@@H]1C [RIFAMPIN] | – | – | 1 | – | – | – | – | – | – | – | – | – | – | – | – | – | – | – | – | 1 | MIC [18]: < 3.1 µg/mL; MIC [19]: < 3.1 µg/mL |
| CN[C@@H]1[C@H](O[C@H]2[C@H](O[C@H]3[C@H](O)[C@@H](O)[C@H](N=C(N)N)[C@@H](O)[C@@H]3N=C(N)N)O[C@@H](C)[C@]2(O)C=O)O[C@@H](CO)[C@H](O)[C@H]1O [STREPTOMYCIN] | – | – | 1 | – | – | – | – | – | – | – | – | – | – | – | – | – | – | – | – | 1 | MIC [18]: < 3.1 µg/mL; MIC [19]: < 3.1 µg/mL |
